Test results taken from ChEMBL document CHEMBL5316289, “Structure-Based Rational Design of Small α-Helical Peptides with Broad-Spectrum Activity against Multidrug-Resistant Pathogens” (J Med Chem, 2023).
Values joined by “and” are separate entries in the source; they are usually repeats but may differ in a detail not shown here. Equal values may be shown once.

What was measured:
Staphylococcus aureus [1] = assay: Antibacterial activity against methicillin resistant Staphylococcus aureus ATCC BAA 1556 assessed as inhibition of bacterial growth incubated for 24 hrs by CLSI based broth microdilution method; assay type: functional
Pseudomonas aeruginosa = assay: Antibacterial activity against Pseudomonas aeruginosa […] assessed as inhibition of bacterial growth incubated for 24 hrs by CLSI based broth microdilution method; assay type: functional
Escherichia coli [2] = assay: Antibacterial activity against Escherichia coli ATCC 25922 assessed as inhibition of bacterial growth incubated for 24 hrs by CLSI based broth microdilution method; assay type: functional
Staphylococcus aureus [3] = assay: Antibacterial activity against Staphylococcus aureus ATCC 29213 assessed as inhibition of bacterial growth incubated for 24 hrs by CLSI based broth microdilution method; assay type: functional
Klebsiella pneumoniae = assay: Antibacterial activity against Klebsiella pneumoniae ATCC BAA 1705 assessed as inhibition of bacterial growth incubated for 24 hrs by CLSI based broth microdilution method; assay type: functional; details: read-out: MIC
Erythrocyte = assay: Hemolytic activity in human RBC incubated for 2 hrs by spectrophotometrical analysis; assay type: toxicity, cell-based
Method in brief: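 Human erythrocytes (4% suspension in PBS) mixed 1:1 with 2-fold serial peptide dilutions, 2 h at 37 °C without agitation. After centrifugation, supernatant hemoglobin read at 567 nm. 0% hemolysis set by PBS, 100% by 1% Triton X-100. HC50 is the concentration giving 50% hemolysis.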

Escherichia coli [4] = assay: Antibacterial activity against Escherichia coli ATCC 25922 assessed as fold increase in MIC incubated for 24 hrs in presence of Na+ ions by CLSI based broth microdilution method; assay type: functional
Method in brief: (§1)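 E. coli MICs by CLSI broth microdilution in cation-adjusted Mueller Hinton broth. […] Inoculum was 10^6 CFU/mL with 2-fold serial peptide dilutions, incubated 24 h at 37 °C. MIC is the lowest concentration inhibiting growth. Three independent assays, each in triplicate.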

Staphylococcus aureus [5] = assay: Antibacterial activity against methicillin resistant Staphylococcus aureus ATCC BAA 1556 assessed as fold increase in MIC incubated for 24 hrs in presence of Na+ ions by CLSI based broth microdilution method; assay type: functional
Method in brief: (§2)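 CLSI broth microdilution. Overnight cultures diluted in cation-adjusted Mueller Hinton broth to 10^6 CFU/mL, mixed 1:1 with 2-fold serial peptide dilutions, 24 h at 37 °C. […] MIC is the lowest concentration inhibiting growth. Three independent assays in triplicate.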

Escherichia coli [6] = assay: Antibacterial activity against Escherichia coli ATCC 25922 assessed as fold increase in MIC incubated for 24 hrs in presence of Mg2+ ions by CLSI based broth microdilution method; assay type: functional; method in brief: as §1
Staphylococcus aureus [7] = assay: Antibacterial activity against methicillin resistant Staphylococcus aureus ATCC BAA 1556 assessed as fold increase in MIC incubated for 24 hrs in presence of Ca2+ ions by CLSI based broth microdilution method; assay type: functional; method in brief: as §2
Escherichia coli [8] = assay: Antibacterial activity against Escherichia coli ATCC 25922 assessed as fold increase in MIC incubated for 24 hrs in presence of K+ ions by CLSI based broth microdilution method; assay type: functional; method in brief: as §1
Escherichia coli [9] = assay: Antibacterial activity against Escherichia coli ATCC 25922 assessed as fold increase in MIC incubated for 24 hrs in presence of NH4+ ions by CLSI based broth microdilution method; assay type: functional; method in brief: as §1
Staphylococcus aureus [10] = assay: Antibacterial activity against methicillin resistant Staphylococcus aureus ATCC BAA 1556 assessed as fold increase in MIC incubated for 24 hrs in presence of K+ ions by CLSI based broth microdilution method; assay type: functional; method in brief: as §2
Staphylococcus aureus [11] = assay: Antibacterial activity against methicillin resistant Staphylococcus aureus ATCC BAA 1556 assessed as fold increase in MIC incubated for 24 hrs in presence of Mg2+ ions by CLSI based broth microdilution method; assay type: functional; method in brief: as §2
Staphylococcus aureus [12] = assay: Antibacterial activity against methicillin resistant Staphylococcus aureus ATCC BAA 1556 assessed as fold increase in MIC incubated for 24 hrs in presence of NH4+ ions by CLSI based broth microdilution method; assay type: functional; method in brief: as §2
Escherichia coli [13] = assay: Antibacterial activity against Escherichia coli ATCC 25922 assessed as fold increase in MIC incubated for 24 hrs in presence of Ca2+ ions by CLSI based broth microdilution method; assay type: functional; method in brief: as §1

Substance | MIC (Staphylococcus aureus [1]) | MIC (Pseudomonas aeruginosa) [µg/mL] | MIC (Escherichia coli [2]) | MIC (Staphylococcus aureus [3]) | MIC (Klebsiella pneumoniae) [µg/mL] | also measured
H-RWWRRAWR-NH2 | > 100 µg/mL and > 78.7 µM | > 100 | > 100 µg/mL and > 78.7 µM | > 100 µg/mL and > 78.7 µM | > 100 | –
H-RWARRWARWWRR-NH2 | – | 100 | > 100 µg/mL and > 54.3 µM | – | > 100 | –
H-WRRWWRR-NH2 | 100 µg/mL | > 100 | > 100 µg/mL and > 83.3 µM | 100 µg/mL | > 100 | –
H-KWAKKWAKWWKK-NH2 | 100 µg/mL | > 100 | > 100 µg/mL and > 59.8 µM | 100 µg/mL | > 100 | –
H-WRRWARRW-NH2 | > 100 µg/mL and > 78.7 µM | > 100 | > 100 µg/mL and > 78.7 µM | > 100 µg/mL and > 78.7 µM | > 100 | –
H-AWWRRAWRR-NH2 | > 100 µg/mL and > 74.5 µM | > 100 | > 100 µg/mL and > 74.5 µM | > 100 µg/mL and > 74.5 µM | > 100 | –
Ac-RWARRWARWWRR-NH2 | – | 100 | 100 µg/mL | – | > 100 | HC50 (Erythrocyte): 110 ug ml-1 and 58.4 µM
H-RAWRAWWRRA-NH2 | > 100 µg/mL and > 70.7 µM | > 100 | > 100 µg/mL and > 70.7 µM | > 100 µg/mL and > 70.7 µM | > 100 | –
H-RRWRRWW-NH2 | 100 µg/mL | > 100 | > 100 µg/mL and > 83.3 µM | 100 µg/mL | > 100 | –
H-RAWRRWWRAA-NH2 | > 100 µg/mL and > 70.7 µM | > 100 | > 100 µg/mL and > 70.7 µM | > 100 µg/mL and > 70.7 µM | > 100 | –
H-ARRWWRRW-NH2 | 100 µg/mL and > 78.7 µM | > 100 | > 100 µg/mL and > 78.7 µM | 100 µg/mL | > 100 | –
H-KWIKKWIKWWKK-NH2 | – | – | – | – | – | fold change (FC) (Escherichia coli [4]): 2; fold change (FC) (Staphylococcus aureus [5]): 2; fold change (FC) (Escherichia coli [6]): 2; fold change (FC) (Staphylococcus aureus [7]): 2; fold change (FC) (Escherichia coli [8]): 2; fold change (FC) (Escherichia coli [9]): 2; fold change (FC) (Staphylococcus aureus [10]): 2; fold change (FC) (Staphylococcus aureus [11]): 2; fold change (FC) (Staphylococcus aureus [12]): 2; fold change (FC) (Escherichia coli [13]): 2
H-RWWRRWR-NH2 | 100 µg/mL | > 100 | > 100 µg/mL and > 83.3 µM | 100 µg/mL | > 100 | –
H-RWWRRAWAR-NH2 | > 100 µg/mL and > 74.5 µM | > 100 | > 100 µg/mL and > 74.5 µM | > 100 µg/mL and > 74.5 µM | > 100 | –
H-RWARRWARWWR-NH2 | 100 µg/mL | 100 | 100 µg/mL | – | > 100 | –
H-RWARRAWRAW-NH2 | > 100 µg/mL and > 70.7 µM | > 100 | > 100 µg/mL and > 70.7 µM | > 100 µg/mL and > 70.7 µM | > 100 | –
H-RAWRRWARAW-NH2 | > 100 µg/mL and > 70.7 µM | > 100 | > 100 µg/mL and > 70.7 µM | > 100 µg/mL and > 70.7 µM | > 100 | –
H-AAWRRWWRRA-NH2 | > 100 µg/mL and > 70.7 µM | > 100 | > 100 µg/mL and > 70.7 µM | > 100 µg/mL and > 70.7 µM | > 100 | –
